≈ marks a conversion by molar mass, not a printed value.
Tests used:
Assay type in all cases: functional
Klebsiella pneumoniae = experiment: Antibacterial activity against Klebsiella pneumoniae MTCC 7028 assessed as growth inhibition at 100 ug/disk after 24 hr by disk diffusion method; details: MTCC 7028, 24 h, read-out: DIZ
Method in brief: (§1)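 Disk diffusion on nutrient agar. Strains kept on NA slants at 37 °C and subcultured in nutrient broth before testing. A log-phase culture was spread on solidified medium, and sterile disks were loaded with compound from DMSO stock. DMSO served as control, with commercial antibiotics for reference. Plates ran 24 h at 37 °C, and inhibition zones (mm) were read in quadruplicate.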

[1] = system: Radical scavenging activity; experiment: Antioxidant activity assessed as DPPH free radical scavenging activity at 40 ug/mL after 20 min by UV-Vis spectrophotometric analysis
Method in brief: (§2)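 DPPH radical scavenging: samples were held at room temperature for 20 min in the dark, and absorbance was read at 517 nm. The control contained DMSO without compound, and methanol was used for baseline correction. Scavenging percentage was calculated from the absorbances.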

Xanthomonas oryzae = experiment: Antibacterial activity against Xanthomonas oryzae ITCC B-47 assessed as as growth inhibition at 100 ug/disk after 24 hr by disk diffusion method; details: ITCC B-47, 24 h, read-out: DIZ
[2] = system: Radical scavenging activity; experiment: Antioxidant activity assessed as DPPH free radical scavenging activity at 20 ug/mL after 20 min by UV-Vis spectrophotometric analysis; method in brief: as §2
Bacillus thuringiensis = experiment: Antibacterial activity against Bacillus thuringiensis MTCC 6941 assessed as growth inhibition at 100 ug/disk after 24 hr by disk diffusion method; details: MTCC 6941, 24 h, read-out: DIZ; method in brief: as §1
Rhizoctonia solani = experiment: Antifungal activity against Rhizoctonia solani ITCC 5563 by food poisoning method
Method in brief: (§3)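 Poisoned food technique on PDA at several concentrations. A 5 mm mycelial plug from the growing edge of a 2-week-old colony was placed inoculum-side down at the plate centre. Plates incubated at 27 °C until control growth was nearly complete. Colony diameter measured, percent inhibition calculated against control, LC50 derived. Four replicates per treatment.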

[3] = system: Radical scavenging activity; experiment: Antioxidant activity assessed as DPPH free radical scavenging activity at 10 ug/mL after 20 min by UV-Vis spectrophotometric analysis; method in brief: as §2
[4] = system: Radical scavenging activity; experiment: Antioxidant activity assessed as DPPH free radical scavenging activity after 20 min by UV-Vis spectrophotometric analysis; parameters: concentration or dose not given beside the values; method in brief: as §2
Bacillus pumilus = experiment: Antibacterial activity against Bacillus pumilus MTCC 2466 assessed as growth inhibition at 100 ug/disk after 24 hr by disk diffusion method; details: MTCC 2466, 24 h, read-out: DIZ; method in brief: as §1
[5] = system: Radical scavenging activity; experiment: Antioxidant activity assessed as DPPH free radical scavenging activity at 500 ug/mL after 20 min by UV-Vis spectrophotometric analysis; method in brief: as §2
Athelia rolfsii = experiment: Antifungal activity against Athelia rolfsii ITCC 6181 by food poisoning method; details: Agroathelia rolfsii; method in brief: as §3
[6] = system: Radical scavenging activity; experiment: Antioxidant activity assessed as DPPH free radical scavenging activity at 400 ug/mL after 20 min by UV-Vis spectrophotometric analysis; method in brief: as §2
Staphylococcus aureus = experiment: Antibacterial activity against Staphylococcus aureus MTCC 3160 assessed as growth inhibition at 100 ug/disk after 24 hr by disk diffusion method; details: MTCC 3160, 24 h, read-out: DIZ; method in brief: as §1
[7] = system: Radical scavenging activity; experiment: Antioxidant activity assessed as DPPH free radical scavenging activity at 80 ug/mL after 20 min by UV-Vis spectrophotometric analysis; method in brief: as §2
[8] = system: Radical scavenging activity; experiment: Antioxidant activity assessed as DPPH free radical scavenging activity at 60 ug/mL after 20 min by UV-Vis spectrophotometric analysis; method in brief: as §2
Pseudomonas aeruginosa = experiment: Antibacterial activity against Pseudomonas aeruginosa MTCC 2581 assessed as growth inhibition at 100 ug/disk after 24 hr by disk diffusion method; details: MTCC 2581, 24 h, read-out: DIZ; method in brief: as §1
Dickeya chrysanthemi = experiment: Antibacterial activity against Erwinia chrysanthemi ITCC B-40 assessed as as growth inhibition at 100 ug/disk after 24 hr by disk diffusion method; details: ITCC B-40, 24 h, read-out: DIZ; method in brief: as §1
[9] = system: Radical scavenging activity; experiment: Antioxidant activity assessed as DPPH free radical scavenging activity at 300 ug/mL after 20 min by UV-Vis spectrophotometric analysis; method in brief: as §2
[10] = system: Radical scavenging activity; experiment: Antioxidant activity assessed as DPPH free radical scavenging activity at 100 ug/mL after 20 min by UV-Vis spectrophotometric analysis; method in brief: as §2
[11] = system: Radical scavenging activity; experiment: Antioxidant activity assessed as DPPH free radical scavenging activity at 200 ug/mL after 20 min by UV-Vis spectrophotometric analysis; method in brief: as §2

Structure (SMILES) | zone of inhibition at 100 µg/disc (Klebsiella pneumoniae) [mm] | zone of inhibition at 100 µg/disc (Xanthomonas oryzae) [mm] | zone of inhibition at 100 µg/disc (Bacillus thuringiensis) [mm] | LC50 (Rhizoctonia solani) [µg/mL] | Activity [4] [%] | zone of inhibition at 100 µg/disc (Bacillus pumilus) [mm] | LC50 (Athelia rolfsii) [µg/mL] | zone of inhibition at 100 µg/disc (Staphylococcus aureus) [mm] | zone of inhibition at 100 µg/disc (Pseudomonas aeruginosa) [mm] | zone of inhibition at 100 µg/disc (Dickeya chrysanthemi) [mm] | also measured
COc1cc(C2CC(c3ccccc3)=Cc3n[nH]c(O)c32)cc(OC)c1OC (configuration not stated) | 0 | 0 | 0 | 917 (≈ 2420 µM) | 67.1 | 0 | 1020 (≈ 2710 µM) | 0 | 0 | 0 | Activity [1]: 67.1%; Activity [2]: 31.5%; Activity [3]: 18.1%; IC50 [4]: 22.28 µg/mL (≈ 58.9 µM); Activity [5]: 90.8%; Activity [6]: 90.5%; Activity [7]: 90.7%; Activity [8]: 86.4%; Activity [9]: 91.2%; Activity [10]: 91.8%; Activity [11]: 92.3%
CCOC(=O)C1C(=O)C=C(c2ccc(Cl)c(Cl)c2)CC1c1ccc(OC)cc1 (configuration not stated) | 0 | 0 | 0 | 1040 (≈ 2490 µM) | 2.92 | 0 | 6110 (≈ 14600 µM) | 0 | 0 | 0 | –
CCOC(=O)C1C(=O)C=C(c2ccc(OC)c(OC)c2)CC1c1ccc(OC)cc1 (configuration not stated) | 0 | 0 | 0 | – | 11.3 | 0 | 504 (≈ 1230 µM) | 0 | 0 | 10 | –
CCOC(=O)C1C(=O)C=C(c2ccccc2)CC1c1cc(OC)c(OC)c(OC)c1 (configuration not stated) | 0 | 0 | 0 | 139 (≈ 339 µM) | 1.69 | 0 | 365 (≈ 889 µM) | 0 | 0 | 0 | –
CCOC(=O)C1C(=O)C=C(c2ccc(C)cc2)CC1c1ccc(OC)c(OC)c1 (configuration not stated) | 0 | 0 | 0 | 189 (≈ 479 µM) | 7.38 | 0 | 317 (≈ 804 µM) | 0 | 0 | 0 | –
CCOC(=O)C1C(=O)C=C(c2ccc(F)cc2)CC1c1ccccc1 (configuration not stated) | 10 | 0 | 0 | 35 (≈ 103 µM) | 3.86 | 0 | 319 (≈ 943 µM) | 0 | 0 | 10 | –
CCOC(=O)C1C(=O)C=C(c2ccccc2)CC1c1ccc(C)cc1 (configuration not stated) | 5 | 0 | 0 | 233 (≈ 697 µM) | 4.17 | 0 | 316 (≈ 945 µM) | 0 | 0 | 0 | –
CCOC(=O)C1C(=O)C=C(c2ccccc2)CC1c1ccc(OC)c(OC)c1 (configuration not stated) | 0 | 0 | 0 | 198 (≈ 520 µM) | 4.23 | 0 | 323 (≈ 849 µM) | 0 | 5 | 0 | –
CCOC(=O)C1C(=O)C=C(c2ccc(F)cc2)CC1c1cccc([N+](=O)[O-])c1 (configuration not stated) | 0 | 0 | 0 | 157 (≈ 410 µM) | 4.23 | 0 | 285 (≈ 743 µM) | 0 | 0 | 10 | –
CCOC(=O)C1C(=O)C=C(c2ccc(C)cc2)CC1c1cc(OC)c(OC)c(OC)c1 (configuration not stated) | 0 | 0 | 0 | 118 (≈ 278 µM) | 4.52 | 0 | 345 (≈ 813 µM) | 0 | 0 | 0 | –
COc1ccc(/C=C/C(=O)c2ccc(C)cc2)cc1OC | 0 | 0 | 0 | 107 (≈ 379 µM) | 0.71 | 0 | 587 (≈ 2080 µM) | 0 | 0 | 0 | –
Cc1ccc(/C=C/C(=O)c2ccc(C)cc2)cc1 [4,4'-DIMETHYLCHALCONE] | 0 | 0 | 0 | 635 (≈ 2690 µM) | 1.19 | 0 | 549 (≈ 2320 µM) | 0 | 0 | 0 | –
CCCCC(O)(Cn1cncn1)c1ccc(Cl)cc1Cl (configuration not stated) [HEXACONAZOLE] | – | – | – | 1.12 (≈ 3.56 µM) | – | – | 1.27 (≈ 4.04 µM) | – | – | – | –
CCOC(=O)C1C(=O)C=C(c2ccc(C)cc2)CC1c1ccc(C)cc1 (configuration not stated) | 5 | 0 | 0 | 231 (≈ 663 µM) | 3.54 | 0 | 321 (≈ 921 µM) | 0 | 10 | 0 | –
O=C(/C=C/c1ccccc1)c1ccccc1 [CHALCONE] | 0 | 0 | 0 | 2.49 (≈ 12 µM) | 9.11 | 0 | 674 (≈ 3240 µM) | 5 | 10 | 10 | –
CCOC(=O)C1C(=O)C=C(c2ccccc2)CC1c1ccccc1 (configuration not stated) | 10 | 0 | 0 | 207 (≈ 646 µM) | 3.33 | 0 | 304 (≈ 949 µM) | 0 | 0 | 0 | –
CCOC(=O)C1C(=O)C=C(c2ccc([N+](=O)[O-])cc2)CC1c1ccc2c(c1)OCO2 (configuration not stated) | 0 | 0 | 0 | 29 (≈ 70.8 µM) | 3.6 | 0 | 4310 (≈ 10500 µM) | 0 | 0 | 10 | –
CCOC(=O)C1C(=O)C=C(c2ccc(OC)cc2)CC1c1ccc(OC)c(OC)c1 (configuration not stated) | 0 | 0 | 0 | 34 (≈ 82.8 µM) | 4.71 | 0 | 315 (≈ 767 µM) | 0 | 0 | 0 | –
CCOC(=O)C1C(=O)C=C(c2ccc3c(c2)OCO3)CC1c1ccc(OC)cc1 (configuration not stated) | 0 | 0 | 0 | 396 (≈ 1000 µM) | 4.26 | 0 | 380 (≈ 963 µM) | 0 | 0 | 0 | –

— ChEMBL document CHEMBL3045565, “Microwave synthesis, characterization and bio-efficacy evaluation of novel chalcone based 6-carbethoxy-2-cyclohexen-1-one and 2H-indazol-3-ol derivatives” (Eur J Med Chem, 2013)
